Rin1-Abl PPI inh – inhibitors of Rin1-Abl protein binding, primary screen, biochemical, TR-FRET | inhibition, % at 7.35 µM | Tyrosine-protein kinase ABL1 (Homo sapiens) + Ras and Rab interactor 1 (Homo sapiens), … | 0.4% of 360,000 active; in the data active = inhibition above about 5%, passing the limit was not always enough
Tb MetRS inh – T. brucei MetRS inhibitors, primary screen, biochemical, luminescence | purified T. brucei MetRS, ATP depletion, Kinase-Glo luminescence | inhibition, % at 11.9 µM | 0.4% of 360,000 active | methionyl-tRNA synthetase (Trypanosoma brucei brucei);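 active = inhibition above a per-plate cutoff of the control wells' mean inhibition plus 3 SD, cut at about 5.5% in these data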
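Dosing: 11.9 µM single point; system: parasite MetRS enzyme; technique: luminescence of leftover ATP; times: 15 min enzyme-compound preincubation, 2 h reaction, 10 min detection, 25 °C; replicates: each compound tested once; read-out basis: percent inhibition relative to median high and low control wells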
SKN-1 block – suppressors of acrylamide-induced Pgst-4::GFP reporter in worms, primary screen, SKN-1 inhibitor project, whole organism, uHTS, GFP/RFP fluorescence ratio, strain VP596; C. elegans VP596 Pgst-4::GFP/RFP ratio, 24 h; inhibition, % at 21.8 µM; 0.49% of 360,000 active; AID 624304, 2012;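 active = interference check ratio from 0.5 to 1.5 plus GFP to RFP signal ratio inhibition reaching or exceeding a fixed threshold, cut at about 30% in these data, passing the limit was not always enough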
MT1-MMP act inh – blockers of MT1-MMP proenzyme processing, primary screen, HT1080 RFP-PRO-GFP cells, GFP/RFP fluorescence; 0.061% of 360,000 active; Matrix metalloproteinase-14 (Homo sapiens), P50281; GFP/RFP ratio fluorescence, overnight; percent of plate control window, DMSO zero; AID 651647, 2012; GFP/RFP ratio change, % at 20 µM;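 active = GFP/RFP ratio change of at least 30% with cell ATP level not reduced by more than half and red fluorescence within 50% of control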
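Assay system: HT1080 RFP-PRO-GFP cells. Benchmarks: DMSO vehicle wells and RFP-L50D-GFP reporter cell wells. Times: overnight cell settling, then overnight compound exposure, 37 °C, 5% CO2. Compound: 20 µM single dose, 1% DMSO. Read-out basis: GFP/RFP fluorescence ratio.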
Arrestin-AP2 inh – inhibitors of beta-arrestin/AP2 binding, primary screen, biochemical, GPCR trafficking, flow cytometry | beta-arrestin 1 C-terminal peptide binding to AP2 beta2-adaptin appendage (human) | FITC-arrestin peptide / GST-AP2 beads; AP2 beta2 appendage carries R879A mutation | inhibition, % at 10 µM | 0.31% of 340,000 active;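 active = inhibition above a set limit, near 3 SD of compounds lacking own fluorescence, cut at about 54% in these data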
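System: GST-AP2 R879A glutathione beads; medium: PBS, Tween 20 0.05%, BSA 0.1%; reagent: fluorescein-tagged arrestin peptide at 50 nM final; schedule: pre-incubation 12 min, peptide binding 1 h, room temperature; detection: flow cytometry, FL1 (488/535 nm); read-out: inhibition as reduced fluorescein signal on beads, percent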
Rin1-Abl confirm – Rin1-Abl binding inhibitor retest, confirmation, biochemical, TR-FRET. shares compounds with Rin1-Abl PPI inh. purified proteins. inhibition, % at 7.35 µM. 49% of 1,300 active. AID 602124, 2011
GFP quencher – GFP fluorescence inhibitors and quenchers, artefact control for Rin1-Abl interaction inhibitor project, biochemical; shares compounds with Rin1-Abl PPI inh; inhibitors/quenchers counterscreen; inhibition, % at 6.75 µM; 8.5% of 1,300 active;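 also: ABL1-eGFP fusion protein alone without its partner RIN1-SBP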
GFP quench dose – GFP fluorescence inhibitors and quenchers, dose response, artefact control for Rin1-Abl interaction inhibitor project, biochemical; shares compounds with Rin1-Abl PPI inh; IC50, µM; 230 tested, under 10 active; GFP fluorescence interference/quenching counterscreen; call rule not given here;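 also: ABL1-eGFP fusion protein alone without its RIN1 binding partner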
Hits are given with their value; – = inactive; · = no result shown. Compounds with a hit are over-represented: about 1.6% of the library has one in this group of screens. Rule as the data show it, unless noted: active = inhibition above about 6.5%; inactive = the rest.

SMILES	Rin1-Abl PPI inh	Tb MetRS inh	SKN-1 block	MT1-MMP act inh	Arrestin-AP2 inh	Rin1-Abl confirm	GFP quencher	others
O=C(N/N=C\c1cccc([N+](=O)[O-])c1O)C1COc2ccccc2O1 (stereo not given)	–	–	–	–	–	·	·
CCc1nc2c(OCC3CCCCC3)cccn2c1N(C)C(=O)c1ccccc1F	–	–	–	–	·	·	·
O=C(O)CN1C(=O)NC2NC(=O)NC21 (stereo not given)	–	–	–	–	–	·	·
C=C1c2cccc(O)c2C(O)=C2C(=O)[C@]3(O)C(O)=C(C(N)=O)C(=O)[C@@H](N(C)C)[C@@H]3[C@@H](O)[C@H]12	23.1	–	–	–	–	16.9	12.2
O=C(Nc1ccc(O)cc1C(=O)O)c1cccc(Br)c1	15.6	–	–	–	–	23.5	–	GFP quench dose=–
Cc1ccsc1C(=O)OCc1nc2ccsc2c(=O)[nH]1	–	–	–	–	–	·	·
C(=N\n1c2ccccc2c2ccccc21)/c1ccccc1	–	–	–	–	–	·	·
COC(=O)COc1ccc(S(=O)(=O)NC2CCCCCC2)cc1	–	–	–	–	–	·	·
COc1ccc(C(c2oc(CO)cc(=O)c2O)c2oc(CO)cc(=O)c2O)cc1	16	–	–	–	–	11	–
COc1cc(OC)cc(-c2oc(=O)c3cc(OC)c(OC)cc3c2C#CCCO)c1	29	–	–	–	–	76	–
CC1=C(C(=O)Nc2ccc(C(=O)NCCCN3CCCCC3)cc2)SCCO1	–	–	–	–	–	·	·
COc1ccccc1C1CC(c2cccs2)=Nc2ccccc2S1 (stereo not given)	–	–	–	–	–	·	·
Fc1ccc(CSc2nsc(SCc3ccc(F)cc3)n2)cc1	–	–	–	–	–	·	·
COc1cnc(-c2ccccn2)nc1Oc1ccc(Cl)cc1	6.8	–	–	–	–	–	–
CCCCn1c(SCC2CCCO2)nc2cc(S(N)(=O)=O)ccc21 (stereo not given)	5.9	–	–	–	–	–	–
CC(C)N(C)c1ncnc2c1ncn2[C@H]1CN(Cc2ccc(Cl)cc2)C[C@@H](CO)O1	6.2	–	–	–	·	6.3	–
O=C1C(=O)N(Cc2ccco2)C(c2cccs2)/C1=C(\O)c1cccc([N+](=O)[O-])c1 (stereo not given)	–	–	–	–	–	·	·
COc1ccc(-n2nnnc2C(c2ccnc3ccccc23)N2CCN(C/C=C/c3ccccc3)CC2)cc1 (stereo not given)	–	–	–	·	·	·	·
CCN(CC)S(=O)(=O)c1cccc(C(=O)N/N=C/c2ccc(O)c(O)c2O)c1	18	–	–	–	–	15	11
O=C(Nc1cccc(S(=O)(=O)N2CCOCC2)c1)c1cccc(S(=O)(=O)N2CCCC2)c1	–	–	–	–	–	·	·
O=C1CC2(CCCC2)C(=O)N1CN1CCN(S(=O)(=O)c2cc(F)ccc2F)CC1	–	–	–	–	·	·	·
CC(C)Cc1ccc(C(C)CC2=CCC(CN(C)C)C2=O)cc1 (stereo not given)	–	–	–	–	–	·	·
C[C@H]1c2cccc(O)c2C(O)=C2C(=O)C3(O)C(O)=C(C(N)=O)C(=O)[C@@H](N(C)C)[C@@H]3[C@@H](O)[C@@H]21 (stereo not given in full)	–	–	–	–	–	·	·
CC(=O)Nc1ccc(C(=O)N/N=C/c2ccc(F)cc2)cc1	10	–	–	–	–	–	–
COc1ccc(-c2cc(-c3ccccc3O)[nH]n2)cc1	–	–	–	–	–	·	·
SMILES	Rin1-Abl PPI inh	Tb MetRS inh	SKN-1 block	MT1-MMP act inh	Arrestin-AP2 inh	Rin1-Abl confirm	GFP quencher	others
CC(NC(=O)c1cc2c(=O)n(C)c3ccccc3c2n1C)c1ccc2c(c1)OCCO2 (stereo not given)	7.6	–	–	–	–	10.6	–
C=CCNc1ncnc2c1ncn2[C@H]1CN(Cc2ccc(-c3ccccc3)cc2)C[C@@H](CO)O1	19	–	–	–	·	17	–	GFP quench dose=–
CN(C(=O)c1ccc(NC(=O)Cc2cccc(NC(=O)C3CCN(C(=O)C4CCCCC4)CC3)c2)cc1)C1CC1	13.7	–	–	–	–	25.6	–	GFP quench dose=–
CCOC(=O)N1CCN(CCC(=O)Nc2ccc(Br)c(C)c2)CC1	8.9	–	–	–	–	10.6	–
Cc1nn(CC(=O)NCCCN2CC(C)CC(C)C2)c(=O)c2cccn12 (stereo not given)	–	–	–	–	–	·	·
COc1cc(/C=N/NC(=O)CSc2ccccn2)ccc1OC(C)C	17	–	–	–	–	26	–	GFP quench dose=–
CC(=O)c1ccc(OC(C)C)c(CN2CCCCC2)c1	8.6	–	–	–	–	–	–
COc1ccc(C(=O)CC(C#N)c2ccc3c(c2)OCO3)cc1OC (stereo not given)	11	–	–	–	·	–	–
Cc1cc(C)nc(N(C#N)Cc2ccccc2)n1	7.2	–	–	–	–	–	–
CN(CC(=O)Nc1ccc(OC(F)(F)F)cc1)C(=O)c1ccccc1SCC(=O)N1CCCC1	–	–	–	–	–	·	·
O=C(Nc1ccc(NC(=O)c2ccco2)c(Cl)c1)c1ccccc1	–	–	–	–	–	·	·
C[C@H](CO)N1C[C@H](C)[C@@H](CN(C)Cc2ccncc2)OCCCC[C@H](C)Oc2ccc(NC(=O)CCCN(C)C)cc2C1=O	–	–	–	–	·	·	·
O=C1NC(=O)C(c2cn(-c3ccccc3)nc2-c2ccc(F)cc2)N1 (stereo not given)	–	–	–	–	–	·	·
COC(=O)CCCn1cc(CN2CC(N3CCN(C4CCN(C)CC4)CC3)CS2(=O)=O)nn1 (stereo not given)	·	–	–	–	·	·	·
O=C(COC(=O)c1cc(=O)[nH]c2ccccc12)Nc1cccc(S(=O)(=O)N2CCOCC2)c1	–	–	–	–	–	·	·
CC(=O)Nc1cccc(C(=O)Nc2ccccc2C(=O)O)c1	17.5	–	–	–	–	–	–
CCC(=O)c1ccc(OC(=O)C2CCN(C3=NS(=O)(=O)c4ccccc43)CC2)cc1	–	–	–	–	–	·	·

Screening results as filed in PubChem.
